Published values gathered from unrelated publications.
Compare with care: the assays were run in different laboratories.
Target: Serine/threonine-protein kinase STK11 (STK11, Homo sapiens, UniProt Q15831)
Sequence (Q15831 1-433, as in one of the studies): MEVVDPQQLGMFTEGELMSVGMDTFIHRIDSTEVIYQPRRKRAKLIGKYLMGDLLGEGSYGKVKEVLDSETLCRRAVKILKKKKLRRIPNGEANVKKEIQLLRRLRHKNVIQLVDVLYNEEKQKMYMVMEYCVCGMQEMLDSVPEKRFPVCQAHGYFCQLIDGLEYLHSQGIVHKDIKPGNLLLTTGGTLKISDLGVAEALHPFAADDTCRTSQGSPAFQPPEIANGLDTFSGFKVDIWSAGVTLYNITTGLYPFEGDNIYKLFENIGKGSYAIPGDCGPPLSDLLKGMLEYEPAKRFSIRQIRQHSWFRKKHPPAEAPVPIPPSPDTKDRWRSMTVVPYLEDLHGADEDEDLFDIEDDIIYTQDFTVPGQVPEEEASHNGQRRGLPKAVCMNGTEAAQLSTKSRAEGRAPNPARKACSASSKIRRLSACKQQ

read-out	mode	method	tested at	measurement	value	SMILES
cell-free assay	–	–	1 µM	remaining signal	45%	C#Cc1cnc(Nc2ccnc(CO)c2)nc1Nc1ccccc1S(C)(=O)=NC#N (stereo not drawn)
enzyme activity	inhibitor	–	1 µM	inhibition	10%	C=CC(=O)N1CCC([C@@H]2CCNc3c(C(N)=O)c(-c4ccc(Oc5ccccc5)cc4)nn32)CC1
binding	–	–	1 µM	remaining binding	99%	COc1ccc2oc(-c3ccc4nc(N)oc4c3)c/c(=N\c3ccccc3NC(=O)CCN)c2c1
binding	–	competition with immobilised ligand	0.5 µM	remaining binding	84%	CCCCC(=O)Nc1ccc(-c2ccc3ncn(CCC)c(=O)c3c2)cn1
enzyme activity	inhibitor	–	1 µM	inhibition	94%	CO[C@@H]1[C@H](N(C)C(=O)c2ccccc2)C[C@H]2O[C@]1(C)n1c3ccccc3c3c4c(c5c6ccccc6n2c5c31)C(=O)NC4
binding	–	competition with immobilised ligand	1 µM	remaining binding	99%	COc1ccc2[nH]c3c4[nH]c5ccc(OC)cc5c4c4c(c3c2c1)C(=O)NC4=O
cell-free assay	–	competition with immobilised ligand	25 µM	remaining binding	85%	N#Cc1ccc(NC(=O)Nc2ccccc2)cc1
binding	–	competition with immobilised ligand	1 µM	remaining binding	71%	C[C@H]1CC[C@H](n2c3cnccc3c3cnc(Nc4ccc5c(n4)CCN(C(=O)CO)C5)nc32)CC1
enzyme activity	inhibitor	–	1 µM	activity vs control	109%	CC(C)S(=O)(=O)c1ccc2nccc(Nc3ccc4sc(C5CCCC5)nc4c3)c2c1
